Article PMC3023924 (Bioorganic & medicinal chemistry, 2010)
Structures can show the parent of a compound that is named as a salt.

Experiments:
rat striatal DAT = rat striatal DAT (Rattus norvegicus, UniProt P23977); assay: DAT photoaffinity labeling with [125I]-; assay type: binding; settings: 30 nM [125I]-(±)-3a; 10 μM or 100 μM competitor; band density vs. control
rDAT = settings: pattern previously seen; cited from earlier work
[1] = molecular target: T1, human dopamine transporter (hDAT) (Homo sapiens, UniProt Q01959); assay: [3H]-WIN-35,428 binding inhibition at hDAT N2A neuroblastoma cells; settings: from Ki values
T1 sequence (Q01959 whole entry): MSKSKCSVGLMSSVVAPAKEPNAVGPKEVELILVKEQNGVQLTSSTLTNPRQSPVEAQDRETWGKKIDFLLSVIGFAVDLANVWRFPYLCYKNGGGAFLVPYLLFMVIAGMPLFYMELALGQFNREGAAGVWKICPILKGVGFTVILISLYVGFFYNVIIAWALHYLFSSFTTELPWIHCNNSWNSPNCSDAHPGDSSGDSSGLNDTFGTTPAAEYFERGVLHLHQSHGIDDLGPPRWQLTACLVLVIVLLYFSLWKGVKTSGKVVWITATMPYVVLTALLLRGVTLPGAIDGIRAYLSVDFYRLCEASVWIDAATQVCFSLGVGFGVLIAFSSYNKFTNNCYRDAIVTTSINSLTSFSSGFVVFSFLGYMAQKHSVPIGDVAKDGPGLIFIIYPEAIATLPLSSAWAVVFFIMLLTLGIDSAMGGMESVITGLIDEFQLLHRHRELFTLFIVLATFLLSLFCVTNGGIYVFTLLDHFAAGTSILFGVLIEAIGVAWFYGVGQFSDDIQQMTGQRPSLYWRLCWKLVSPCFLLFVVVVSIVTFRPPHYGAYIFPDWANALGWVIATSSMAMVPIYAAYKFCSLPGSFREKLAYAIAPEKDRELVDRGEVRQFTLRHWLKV

DAT = settings: cited from earlier work; for IC50: read-out: DAT IC50 for inhibition of [3H]-WIN-35,428 binding
[2] = system: adult attention-deficit hyperactivity disorder (ADHD); settings: immediate-release and long-acting preparations; cited from earlier work
6Xhis-hDAT = 6Xhis-hDAT (Homo sapiens, UniProt Q01959); assay: DAT photoaffinity labeling with [125I]-; assay type: binding; settings: HEK hDAT cells; 30 nM, UV 254 nm, immunoprecipitation (not shown)
Sequence of 6Xhis-hDAT (Q01959 whole entry): as above

[3] = Storage stability of radioligand by HPLC; assay type: physicochemical; settings: 20 weeks at −20 °C in the dark
How it was run: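 The radioiodinated test compound was made by Chloramine-T iododestannylation and purified by reversed-phase HPLC (C-18, 8 × 100 mm, 6 μm; 3 mL/min; MeOH 35%/CH₃CN 35%/aqueous 30% with Et₃N 2.1% v/v and HOAc 2.8% v/v; radioactivity plus UV 254 nm detection). It was then trapped on a C-18 cartridge and eluted with MeOH. The storage period spanned more than two ¹²⁵I half-lives.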

[4] = molecular target: T1, human dopamine transporter (hDAT); assay: [3H]-dopamine uptake inhibition at hDAT N2A neuroblastoma cells; assay type: cell-based; settings: Table 1

Sequence of rat striatal DAT (P23977 whole entry): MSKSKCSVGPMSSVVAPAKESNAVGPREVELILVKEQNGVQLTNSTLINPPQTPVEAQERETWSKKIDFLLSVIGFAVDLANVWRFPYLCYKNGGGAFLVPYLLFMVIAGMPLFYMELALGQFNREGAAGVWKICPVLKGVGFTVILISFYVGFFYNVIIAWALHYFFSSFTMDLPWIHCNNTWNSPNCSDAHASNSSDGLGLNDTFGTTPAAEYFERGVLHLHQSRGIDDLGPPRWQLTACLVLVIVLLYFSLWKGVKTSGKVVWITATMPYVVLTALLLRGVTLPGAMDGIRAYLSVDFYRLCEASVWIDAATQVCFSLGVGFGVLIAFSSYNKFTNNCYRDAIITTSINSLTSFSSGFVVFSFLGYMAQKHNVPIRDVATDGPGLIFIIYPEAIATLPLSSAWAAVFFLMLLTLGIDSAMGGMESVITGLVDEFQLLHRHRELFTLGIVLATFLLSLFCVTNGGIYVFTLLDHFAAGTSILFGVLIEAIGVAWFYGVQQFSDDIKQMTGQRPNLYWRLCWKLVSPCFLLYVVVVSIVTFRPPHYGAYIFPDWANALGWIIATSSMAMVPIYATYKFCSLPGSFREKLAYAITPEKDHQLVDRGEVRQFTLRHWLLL

Fc1ccc(C(OCCN2CCN(CCCc3ccccc3)CC2)c2ccc(F)cc2)cc1 [GBR-12,909]
comparison of binding and uptake inhibition values (rDAT): essentially the same value for binding and uptake inhibition

COC(=O)[C@H](c1cccc(I)c1)[C@H]1CCCCN1 (racemic) [(±)-1f, (±)-threo-3-Iodomethylphenidate Hydrochloride]
improvement in DAT affinity versus methylphenidate [1]: ~ 5.5 fold

COC(=O)[C@H]1[C@@H](c2ccc(F)cc2)C[C@@H]2CC[C@H]1N2C [β-CFT, (−)-2-β-carbomethoxy-3-β-(4-fluorophenyl)tropane]
block of [125I]-(±)-3a incorporation into DAT (rat striatal DAT): 75–90%

CN1[C@@H]2CC[C@H]1C[C@@H](OC(c1ccccc1)c1ccccc1)C2 [benztropine]
comparison of binding and uptake inhibition values (rDAT): essentially the same value for binding and uptake inhibition

COC(=O)C(c1ccc([125I])cc1)[C@H]1CCCCN1Cc1ccc(N=[N+]=[N-])cc1 (mixture of isomers) [[^125I]-(±)-3a, [^125I]-(±)-threo-N-(p-Azido-benzyl)-4-iodomethylphenidate]
irreversible incorporation into DAT (labeled protein of ~80 kDa) (6Xhis-hDAT): demonstrating the incorporation of [^125I]-(±)-3a into the DAT
radiochemical purity after storage [3]: about 80%

COC(=O)[C@H](c1ccc(I)cc1)[C@H]1CCCCN1 (racemic) [(±)-1b, (±)-threo-4-Iodomethylphenidate Hydrochloride]
higher DAT affinity versus methylphenidate (DAT; previous pharmacological results): ~ 6 fold
IC50 (DAT): 14 ± 0.1 nM
improvement in DAT affinity versus methylphenidate [1]: approximately two-fold
comparison of binding and uptake inhibition values [4]: essentially the same value for binding and uptake inhibition
